Screening data from PubChem.
A selection: hits, their analogues and other compounds. The true share with any hit is near 0.77%.
bIAP inh = bovine intestinal alkaline phosphatase inhibitors, primary screen, selectivity assay for TNAP inhibitor project, biochemical, bovine IAP, CDP-star luminescence; alkaline phosphatase, intestinal [Bos taurus]; purified bovine IAP, 30 min; inhibition, % at 20 µM; 190,000 tested, under 10 active;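 active means over 50% inhibition of intestinal alkaline phosphatase at 20 µM in the single-dose screen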
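test system = bovine IAP enzyme | medium = DEA buffer 100 mM, pH 9.8, with MgCl2 1.0 mM, ZnCl2 0.02 mM | detection = luminescence | dosing = single compound dose of 20 µM, 2% DMSO final | incubation = 30 min reaction at room temperature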
mIAP block = inhibitors of mouse IAP, primary screen, biochemical, luminescence, uHTS. AID 2806, 2010. inhibition, % at 10 µM. intestinal alkaline phosphatase [Mus musculus]. purified mouse IAP, CDP-Star luminescence, 30 min. hit rate 0.2% among 330,000;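 active means inhibition of at least 40% at 10 µM in the primary screen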
mIAP act = activators of mouse IAP, primary screen, biochemical, luminescence, uHTS. hit rate 0.24% among 330,000. intestinal alkaline phosphatase [Mus musculus]. activation factor at 10 µM. muIAP, CDP-Star luminescence, 30 min; hits give high values; 1 = vehicle-only enzyme signal, 0 = enzyme-free wells;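 active means activation factor of at least 2 at 20 µM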
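also added = chemiluminescent substrate CDP-Star | test system = mouse IAP enzyme | signal = chemiluminescence readout | compound = DMSO-dissolved test compounds | incubation = 30 min at room temperature | benchmarks = DMSO wells, no-enzyme wells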
bIAP act = bovine intestinal alkaline phosphatase activators, primary screen, biochemical, bovine IAP, CDP-star luminescence; purified bovine IAP, 30 min; hits give high values; fold of DMSO-control signal, blank-subtracted; activation factor at 20 µM; hit rate 0.17% among 200,000; AID 1016, 2008;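 active means activation factor of 2 or more at 20 µM, a signal rise over negative controls twice the positive control's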
hIAP inh = human IAP inhibitors, primary screen, biochemical, luminescence, uHTS; Intestinal-type alkaline phosphatase (Homo sapiens), P09923; purified IAP, CDP-Star luminescence, 30 min; inhibition, % at 10 µM; hit rate 0.12% among 330,000;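 active means inhibition reaching a set limit with compound at 10 µM in the primary screen, cut at about 35% in these data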
Target sequence (P09923 whole entry, looked up): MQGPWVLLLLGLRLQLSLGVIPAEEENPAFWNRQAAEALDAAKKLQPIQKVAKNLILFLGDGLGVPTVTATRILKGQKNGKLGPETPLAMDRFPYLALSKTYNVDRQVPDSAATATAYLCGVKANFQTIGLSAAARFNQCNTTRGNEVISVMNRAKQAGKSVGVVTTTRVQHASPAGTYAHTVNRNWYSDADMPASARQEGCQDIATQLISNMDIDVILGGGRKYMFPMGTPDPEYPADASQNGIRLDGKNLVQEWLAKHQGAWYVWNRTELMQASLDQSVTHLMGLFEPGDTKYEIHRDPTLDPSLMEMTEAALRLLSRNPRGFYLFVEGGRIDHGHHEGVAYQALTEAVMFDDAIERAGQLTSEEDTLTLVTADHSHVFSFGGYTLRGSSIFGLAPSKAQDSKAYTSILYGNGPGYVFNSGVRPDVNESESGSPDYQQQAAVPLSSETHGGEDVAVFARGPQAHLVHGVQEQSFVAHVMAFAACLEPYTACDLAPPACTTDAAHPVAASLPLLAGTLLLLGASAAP
hIAP activ = human IAP activators, primary screen, biochemical, luminescence, uHTS. Intestinal-type alkaline phosphatase (Homo sapiens), P09923. AID 2524, 2010. hit rate 0.16% among 330,000. purified human IAP, CDP-Star luminescence, 30 min; hits give high values; 1 = vehicle-only enzyme, 0 = enzyme-free background. activation factor at 10 µM;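 active means activation factor of the enzyme at least 2-fold when tested at 20 µM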
mIAP inh confirm = inhibitors of mouse IAP, confirmation, biochemical, luminescence, single concentration; purified mouse IAP, CDP-Star luminescence, 30 min; inhibition, % at 10 µM; hit rate 4.7% among 11,000; shares compounds with mIAP block;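 active means inhibition of at least 40% at 10 µM in either of the two replicates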
A number is an active result; i = inactive; nt = not tested or not shown.

SMILES | bIAP inh | mIAP block | mIAP act | bIAP act | hIAP inh | hIAP activ | mIAP inh confirm
CC(C)=CCc1c(O)cc2c(c1O)C(=O)CC(c1ccccc1)O2 (stereo unspecified) | nt | i | i | nt | i | i | nt
Oc1ccc(-c2cn3c(n2)SCC3)cc1O | i | 61 | i | i | i | i | 92
COc1cccc(NC(=O)CCc2c(C)nc3nc(CNC(=O)c4cccc(F)c4)nn3c2C)c1 | nt | i | i | nt | i | i | nt
CC(C(=O)Nc1ccc(C(=O)O)c(O)c1)N1C(=O)/C(=C\c2ccco2)SC1=S (stereo unspecified) | nt | 62 | i | nt | i | i | 73
Cc1ccc(OCC(=O)NCCCNC(=O)c2cnccn2)cc1C | nt | i | i | nt | i | i | nt
CN1CCS/C1=C\C=C1/SC(=S)N(CC(=O)O)C1=O | nt | nt | nt | i | nt | nt | nt
O=C(Nc1ccc(F)cc1)C1CCCCC1 | i | i | i | i | i | i | nt
C[C@@H](C(=O)Nc1ccc(SC(F)F)cc1)N1C(=O)C2CCCCC2C1=O (stereo partly specified) | nt | i | i | nt | i | i | nt
C#CCOCCOCCOCCNc1nc(N2CCN(C(=O)CCCCCCCCCCNC(=O)Cn3cc(C[C@@H](C)O)nn3)CC2)nc(N2CCN(C(=O)CCCCCCCCCCNC(=O)[C@@H]([C@H](C)CC)n3cc(CCCCCN)nn3)CC2)n1 | nt | i | 6.1 | nt | i | i | i
CCN(CC)C(=O)c1sc2c(c1C)c(=O)n(-c1ccc(C)c(C)c1)c(=O)n2CC(=O)NCC1CCCO1 (stereo unspecified) | i | i | i | i | i | i | nt
N#C/C(=C/c1ccco1)C(N)=S | nt | 47 | i | nt | i | i | 56
C[C@H](CO)N1C[C@H](C)[C@@H](CN(C)C(=O)Nc2ccccc2)Oc2ccc(NC(=O)Nc3ccc4c(c3)OCO4)cc2C1=O | nt | i | 3 | nt | i | i | i
O=C(CN1C(=O)/C(=C/c2ccco2)SC1=S)Nc1ccc(O)c(C(=O)O)c1 | nt | 75 | i | nt | i | i | 76
CN(C)CCNC(=S)Nc1ccc(-c2nc3ccccc3[nH]2)cc1 | i | i | i | i | i | i | nt
CCn1ncc(/C=N/NC(=O)c2ccc3c(c2)OCO3)c1C | i | i | i | i | i | i | nt
CCN(Cc1ccncc1)C(=O)C1CCC(=O)N(Cc2ccc(Cl)cc2)C1 (stereo unspecified) | nt | i | i | nt | i | i | nt
N#Cc1c(SCC(=O)Nc2nc3ccc(Br)cc3s2)sc2c(O)cc(=O)[nH]c12 | nt | 41 | i | nt | i | i | 72
Cc1cc(C)nc(Nc2n[nH]c(COc3ccccc3)n2)n1 | i | i | i | i | i | i | nt
O=C(CN1C(=O)/C(=C/c2ccco2)SC1=S)Nc1ccc(C(=O)O)c(O)c1 | nt | 67 | i | nt | i | i | 86
CC(=O)Nc1ccc(SCC(=O)NNC(=O)CN(C)S(=O)(=O)c2ccc(C)cc2)cc1 | nt | i | i | nt | i | i | nt
COc1ccc(O)c(N)c1 | i | 41 | i | i | i | i | 48
CSC1=NSC2=NC(=O)/C(=C/c3coc4ccc(O)cc4c3=O)C(=N)N12 | i | 56 | i | i | i | i | 55
C#CCOCCOCCOCCNc1nc(N2CCN(C(=O)CCCCCCCCCCNC(=O)[C@@H](CCSC)n3cc(CCO)nn3)CC2)nc(N2CCN(C(=O)CCCCCCCCCCNC(=O)[C@H]([C@@H](C)CC)n3cc(CCCCN=C(N)N)nn3)CC2)n1 | nt | i | 22 | nt | i | i | i
O=C(N/N=C/c1ccc[nH]1)c1ccc2c(c1)OCO2 | i | 50 | i | i | i | i | 64
COc1cc(CNc2ncnc3c2[nH]c2ccc(C)cc23)cc(OC)c1 | nt | i | 3.1 | nt | i | i | i
SMILES | bIAP inh | mIAP block | mIAP act | bIAP act | hIAP inh | hIAP activ | mIAP inh confirm
CC1=C(C(=O)Nc2ccccc2)C(c2ccc(C)o2)n2c(s/c(=C\c3ccco3)c2=O)=N1 (stereo unspecified) | i | 44 | i | i | i | i | 65
Cc1nccn1C(c1ccccc1)c1ccccc1 | nt | i | i | nt | i | i | nt
Cc1cc(Br)ccc1NC(=O)CN(C)C(=O)CN1C(=O)NC(C)(C2CC2)C1=O (stereo unspecified) | nt | i | i | nt | i | i | nt
Cc1ccccc1-c1n[nH]c(=S)n1/N=C/C=C/c1ccco1 | nt | 44 | i | nt | i | i | 50
CNC(=O)COc1coc(CN2CCN(c3ccccc3F)CC2)cc1=O | nt | i | i | nt | i | i | nt
Cc1cc(-c2n[nH]c(=S)n2/N=C/C=C/c2ccco2)n[nH]1 | nt | 49 | i | nt | i | i | 54
COC(=O)c1c(C(=O)OC)c(-c2ccc(Br)cc2)n2c1CS(=O)C2 (stereo unspecified) | nt | i | i | nt | i | i | nt
Cc1ccc(NC(=O)Nc2cccc3ccccc23)cc1 | nt | i | i | nt | i | i | nt
CCn1c(CSc2nc3ccccc3s2)nnc1SCC(=O)c1ccc(O)c(O)c1 | i | 44 | i | i | i | i | 47
Cc1ccc(NC(=O)c2cc(C)nc3ccccc23)c(C)c1 | nt | i | i | nt | i | i | nt
Cn1c(N=Nc2ccccc2)nc2ccccc21 | nt | i | i | i | i | i | nt
Cc1nc(S/C(=C/c2ccc(-c3ccc(C(=O)O)cc3)o2)C(=O)O)n[nH]1 | nt | 45 | i | nt | i | i | 45
CC(=O)c1sc2nc(-c3ccco3)ccc2c1N | nt | 59 | i | nt | i | i | 63
CCn1nc(C)c(/C=N\NC(=O)c2ccc3c(c2)OCO3)c1C | i | i | i | i | i | i | nt
O=C(CSc1nnc(NC2CC2)s1)c1ccc[nH]1 | nt | i | i | nt | i | i | nt
Cc1ccc(NC(=O)CN(C(=O)N2CCN(C)CC2)S(=O)(=O)c2ccc(C)cc2)cc1 | nt | i | i | nt | i | i | nt
O=C1C=C(c2cc(C(F)(F)F)cc(C(F)(F)F)c2)C[C@@H](c2ccc(Cl)cc2)C1 | nt | i | i | nt | i | i | nt
C#CCOCCOCCOCCNc1nc(N2CCN(C(=O)CCCCCCCCCCNC(=O)[C@@H](CCSC)n3cc(CCO)nn3)CC2)nc(N2CCN(C(=O)CCCCCCCCCCNC(=O)[C@H]([C@@H](C)CC)n3cc(CCCCCN)nn3)CC2)n1 | nt | i | 3.5 | nt | i | i | i
CC1CCN(S(=O)(=O)c2cc(C(=O)Nc3ccccn3)ccc2Br)CC1 | nt | i | i | nt | i | i | nt
